Source: ChEMBL document CHEMBL1121417, “[1-beta-Mercapto-beta,beta-cyclopentamethylenepropionic acid),2-(O-methyl)tyrosine ]argine-vasopressin and [1-beta-mercapto-beta,beta-cyclopentamethylenepropionic acid)]argine-vasopressine, two highly potent antagonists of the vasopressor response to arginine-vasopressin” (J Med Chem, 1980)
Starred links: 1 amine or outer side, 2 acyl side, 3 side chain; linkers in the order of their positions; H or OH if unused. Positions of bridges follow the written chain, without caps; N, C: chain ends. Non-standard residues stand in square brackets, D forms with d. Residues, ends and D or L forms follow the SMILES beside them. X1 = O=C(CC1(S[*:2])CCCCC1)[*:1]; X2 = CC(C)(CC(=O)[*:1])S[*:2]; Mpa = O=C(O)CCS

Experiments:
Rattus norvegicus [1] = species: Rattus norvegicus; assay: Tested for […] anti-oxytocic effect in the absence of Mg2+ in rats; assay type: functional, organism-based; settings: for Kb: Rattus norvegicus, read-out: pA2 (converted)
Procedure, shortened: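 Isolated rat uterus in vitro in a medium without Mg2+. Antagonism is expressed as pA2 by the Schild method, computed per assay group, with mean ± SE and the number of assays.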

Rattus norvegicus [2] = assay: Tested for intravenous anti-vasopressor pA2 effect in rats; assay type: functional, organism-based; settings: for Kb: Rattus norvegicus, read-out: pA2 (converted)
Procedure, shortened: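 Vasopressor assay in rats pretreated with phenoxybenzamine under urethane anesthesia, using intravenous injections. The pA2 is derived by the Schild method for each assay group and reported as mean ± SE, with the number of assays given.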

Rattus norvegicus [3] = assay: Tested for intravenous anti-oxytocic effect in the absence of Mg2+ in rats; agonist at concentration of 8 units/kg; assay type: functional, organism-based; settings: filed as agonist
Rattus norvegicus [4] = assay: Tested for intravenous antidiuretic activity in rats; assay type: functional, Urine; parameters: unit: U/mg
Procedure, shortened: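 Intravenous antidiuretic assay in rats under ethanol anesthesia. Agonistic activity is expressed in units per milligram.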

Rattus norvegicus [5] = assay: Tested for intravenous anti-oxytocic effect in in vivo in rats; assay type: functional, organism-based; settings: read-out: pA2 (converted)
Procedure, shortened: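 Rat uterus in situ; antagonism expressed as pA2 by the Schild method, calculated for each assay group and reported as mean ± SE, with the number of assays given.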

Rattus norvegicus [6] = assay: Tested for intravenous anti-oxytocic effect in the presence of Mg2+ in rats; assay type: functional, organism-based; settings: read-out: pA2 (converted)
Rattus norvegicus [7] = assay: Tested for intravenous anti-oxytocic effect in the absence of Mg2+ in rats; agonist at concentration of 47 units/kg; assay type: functional, organism-based; settings: filed as agonist
Rattus norvegicus [8] = assay: Tested for intravenous anti-vasopressor pA2 effect in rats; agonist at concentration of 346 units/kg; assay type: functional, organism-based; settings: filed as agonist, in the assay text read “346 units/mg” for “346 units/kg”
Procedure, shortened: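 Vasopressor assay in rats anesthetized with urethane and pretreated with phenoxybenzamine, with intravenous injections. Antagonism is expressed as pA2, calculated by Schild's method for each assay group and reported as mean ± SE, with the number of assays given.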

Rattus norvegicus [9] = assay: Tested for intravenous anti-vasopressor pA2 effect in rats; agonist at concentration of 4 units/mg; settings: filed as agonist

| SMILES | Kb (Rattus norvegicus [1]) [nM] | Kb (Rattus norvegicus [2]) [nM] | Antidiuretic activity (Rattus norvegicus [4]) | further results |
| --- | --- | --- | --- | --- |
| CC1(C)CC(=O)N[C@@H](Cc2ccc(O)cc2)C(=O)N[C@@H](Cc2ccccc2)C(=O)N[C@@H](CCC(N)=O)C(=O)N[C@@H](CC(N)=O)C(=O)N[C@H](C(=O)N2CCC[C@H]2C(=O)N[C@@H](CCCN=C(N)N)C(=O)NCC(N)=O)CSS1 (YFQNCPRG-NH2; linker N-5 via X2) [listing 1 of 2 here] | 117 | 35.5 | – | – |
| COc1ccc(C[C@@H]2NC(=O)CC(C)(C)SSC[C@@H](C(=O)N3CCC[C@H]3C(=O)N[C@@H](CCCN=C(N)N)C(=O)NCC(N)=O)NC(=O)[C@H](CC(N)=O)NC(=O)[C@H](CCC(N)=O)NC(=O)[C@H](Cc3ccccc3)NC2=O)cc1 (Y(Me)FQNCPRG-NH2; linker N-5 via X2) [listing 1 of 2 here] | 24.5 | 20.4 | – | – |
| CC(C)[C@@H]1NC(=O)[C@H](Cc2ccccc2)NC(=O)[C@H](Cc2ccc(O)cc2)NC(=O)CCSSC[C@@H](C(=O)N2CCC[C@H]2C(=O)N[C@H](CCCNC(=N)N)C(=O)NCC(N)=O)NC(=O)[C@H](CC(N)=O)NC1=O ([Mpa]YFVNCP[dR]G-NH2; disulfide 1-6) | – | 93.3 | 1230 | pA2 (Rattus norvegicus [3]): agonist at concentration of 8 units/kg |
| COc1ccc(C[C@@H]2NC(=O)CCSSC[C@@H](C(=O)N3CCC[C@H]3C(=O)N[C@@H](CCCN=C(N)N)C(=O)NCC(N)=O)NC(=O)[C@H](CC(N)=O)NC(=O)[C@H](CCC(N)=O)NC(=O)[C@H](Cc3ccccc3)NC2=O)cc1 [listing 1 of 2 here] | 38.9 | – | – | – |
| COc1ccc(C[C@@H]2NC(=O)CC(C)(C)SSC[C@@H](C(=O)N3CCC[C@H]3C(=O)N[C@@H](CCCN=C(N)N)C(=O)NCC(N)=O)NC(=O)[C@H](CC(N)=O)NC(=O)[C@H](CCC(N)=O)NC(=O)[C@H](Cc3ccccc3)NC2=O)cc1 (Y(Me)FQNCPRG-NH2; linker N-5 via X2) [listing 2 of 2 here] | – | – | 3.5 | – |
| COc1ccc(C[C@@H]2NC(=O)CC3(CCCCC3)SSC[C@@H](C(=O)N3CCC[C@H]3C(=O)N[C@@H](CCCN=C(N)N)C(=O)NCC(N)=O)NC(=O)[C@H](CC(N)=O)NC(=O)[C@H](CCC(N)=O)NC(=O)[C@H](Cc3ccccc3)NC2=O)cc1 (Y(Me)FQNCPRG-NH2; linker N-5 via X1) | 7.41 | 2.4 | 0.31 | Kb (Rattus norvegicus [5]): 240 nM; pA2 (Rattus norvegicus [1]): 8.13; Kb (Rattus norvegicus [6]): 57.5 nM; pA2 (Rattus norvegicus [2]): 8.67 |
| COc1ccc(C[C@@H]2NC(=O)CCSSC[C@@H](C(=O)N3CCC[C@H]3C(=O)N[C@@H](CCCN=C(N)N)C(=O)NCC(N)=O)NC(=O)[C@H](CC(N)=O)NC(=O)[C@H](CCC(N)=O)NC(=O)[C@H](Cc3ccccc3)NC2=O)cc1 [listing 2 of 2 here] | – | – | 830 | – |
| NC(=O)CC[C@@H]1NC(=O)[C@H](Cc2ccccc2)NC(=O)[C@H](Cc2ccc(O)cc2)NC(=O)CC2(CCCCC2)SSC[C@@H](C(=O)N2CCC[C@H]2C(=O)N[C@@H](CCCN=C(N)N)C(=O)NCC(N)=O)NC(=O)[C@H](CC(N)=O)NC1=O (YFQNCPRG-NH2; linker N-5 via X1) [listing 1 of 2 here] | – | – | 0.033 | – |
| CC(C)[C@@H]1NC(=O)[C@H](Cc2ccccc2)NC(=O)[C@H](Cc2ccc(O)cc2)NC(=O)CC(C)(C)SSC[C@@H](C(=O)N2CCC[C@H]2C(=O)N[C@H](CCCN=C(N)N)C(=O)NCC(N)=O)NC(=O)[C@H](CC(N)=O)NC1=O (YFVNCP[dR]G-NH2; linker N-5 via X2) [listing 1 of 2 here] | 58.9 | 15.1 | – | – |
| N=C(N)NCCC[C@@H](NC(=O)[C@@H]1CCCN1C(=O)[C@@H]1CSSCCC(=O)N[C@@H](Cc2ccc(O)cc2)C(=O)N[C@@H](Cc2ccccc2)C(=O)N[C@@H](CCC(N)=O)C(=O)N[C@@H](CC(N)=O)C(=O)N1)C(=O)NCC(N)=O [DESMOPRESSIN] | – | – | 1745 | pA2 (Rattus norvegicus [7]): Agonist; pA2 (Rattus norvegicus [8]): Agonist |
| COc1ccc(C[C@@H]2NC(=O)CCSSC[C@H](C(=O)N3CCC[C@H]3C(=O)N[C@@H](CCCN=C(N)N)C(=O)NCC(N)=O)NC(=O)[C@H](CC(N)=O)NC(=O)[C@H](CCC(N)=O)NC(=O)[C@H](Cc3ccccc3)NC2=O)cc1 | – | – | – | pA2 (Rattus norvegicus [9]): agonist at concentration of 4 units/kg |
| CC(C)[C@@H]1NC(=O)[C@H](Cc2ccccc2)NC(=O)[C@H](Cc2ccc(O)cc2)NC(=O)CC2(CCCCC2)SSC[C@@H](C(=O)N2CCC[C@H]2C(=O)N[C@H](CCCN=C(N)N)C(=O)NCC(N)=O)NC(=O)[C@H](CC(N)=O)NC1=O (YFVNCP[dR]G-NH2; linker N-5 via X1) [listing 1 of 2 here] | – | – | 0.1 | – |
| CC(C)[C@@H]1NC(=O)[C@H](Cc2ccccc2)NC(=O)[C@H](Cc2ccc(O)cc2)NC(=O)CC(C)(C)SSC[C@@H](C(=O)N2CCC[C@H]2C(=O)N[C@H](CCCN=C(N)N)C(=O)NCC(N)=O)NC(=O)[C@H](CC(N)=O)NC1=O (YFVNCP[dR]G-NH2; linker N-5 via X2) [listing 2 of 2 here] | – | – | 123 | – |
| CC1(C)CC(=O)N[C@@H](Cc2ccc(O)cc2)C(=O)N[C@@H](Cc2ccccc2)C(=O)N[C@@H](CCC(N)=O)C(=O)N[C@@H](CC(N)=O)C(=O)N[C@H](C(=O)N2CCC[C@H]2C(=O)N[C@@H](CCCN=C(N)N)C(=O)NCC(N)=O)CSS1 (YFQNCPRG-NH2; linker N-5 via X2) [listing 2 of 2 here] | – | – | 42 | – |
| NC(=O)CC[C@@H]1NC(=O)[C@H](Cc2ccccc2)NC(=O)[C@H](Cc2ccc(O)cc2)NC(=O)CC2(CCCCC2)SSC[C@@H](C(=O)N2CCC[C@H]2C(=O)N[C@@H](CCCN=C(N)N)C(=O)NCC(N)=O)NC(=O)[C@H](CC(N)=O)NC1=O (YFQNCPRG-NH2; linker N-5 via X1) [listing 2 of 2 here] | – | 4.47 | – | Kb (Rattus norvegicus [5]): 162 nM; Kb (Rattus norvegicus [6]): 64.6 nM |
| CC(C)[C@@H]1NC(=O)[C@H](Cc2ccccc2)NC(=O)[C@H](Cc2ccc(O)cc2)NC(=O)CC2(CCCCC2)SSC[C@@H](C(=O)N2CCC[C@H]2C(=O)N[C@H](CCCN=C(N)N)C(=O)NCC(N)=O)NC(=O)[C@H](CC(N)=O)NC1=O (YFVNCP[dR]G-NH2; linker N-5 via X1) [listing 2 of 2 here] | 240 | 20.9 | – | – |
